Assay results as given in ChEMBL document CHEMBL4152308, “Synthesis and biological evaluation of novel 2-oxo-1,2-dihydroquinoline-4-carboxamide derivatives for the treatment of esophageal squamous cell carcinoma” (Eur J Med Chem, 2018).

Tests used:
KYSE-70 cell line = assay: Antiproliferative activity against human KYSE-70 cells after 72 hrs by MTT assay; type: functional, cell-based; settings: KYSE-70, 72 h
Summary of the method: (§1)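 Cells grown as monolayers at 37 °C, 5% CO2, mycoplasma-checked, in exponential phase. Cells seeded in 96-well plates, 24 h attachment, then compound added for 72 h. MTT 0.3 mg/mL for 3 h at 37 °C, DMSO solubilization, absorbance at 570 nm. Inhibition = (1 − A/C) × 100%. IC50 from log(concentration) vs % inhibition plot; triplicate wells, SD from ≥3 independent experiments.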

KYSE-410 [1] = assay: Antiproliferative activity against human KYSE410 cells after 72 hrs by MTT assay; type: functional, cell-based; settings: KYSE-410, 72 h; summary of the method: as §1
SK-OV-3 = assay: Antiproliferative activity against human SKOV3 cells after 72 hrs by MTT assay; type: functional, cell-based; settings: SK-OV-3, 72 h; summary of the method: as §1
OVCAR-8 = assay: Antiproliferative activity against human OVCAR8 cells after 72 hrs by MTT assay; type: functional, cell-based; settings: OVCAR-8, 72 h; summary of the method: as §1
MIA PaCa-2 = assay: Antiproliferative activity against human MIAPaCa2 cells after 72 hrs by MTT assay; type: functional, cell-based; settings: MIA PaCa-2, 72 h; summary of the method: as §1
KYSE-410 [2] = assay: Cell cycle arrest in human KYSE410 cells assessed as accumulation at G1 phase at 5 uM after 24 to 48 hrs by propidium iodide staining based flow cytometry (reference value: 65.4%); type: functional
KYSE-410 [3] = assay: Cell cycle arrest in human KYSE410 cells assessed as accumulation at S phase at 5 uM after 24 to 48 hrs by propidium iodide staining based flow cytometry (reference value: 22.3%); type: functional
KYSE-410 [4] = assay: Cell cycle arrest in human KYSE410 cells assessed as accumulation at G2 phase at 5 uM after 24 to 48 hrs by propidium iodide staining based flow cytometry (reference value: 12.2%); type: functional
KYSE-410 [5] = assay: Cell cycle arrest in human KYSE410 cells assessed as accumulation at G1 phase at 1 uM after 24 to 48 hrs by propidium iodide staining based flow cytometry (reference value: 65.4%); type: functional
KYSE-410 [6] = assay: Cell cycle arrest in human KYSE410 cells assessed as accumulation at G2 phase at 1 uM after 24 to 48 hrs by propidium iodide staining based flow cytometry (reference value: 12.2%); type: functional
KYSE-410 [7] = assay: Cell cycle arrest in human KYSE410 cells assessed as accumulation at S phase at 1 uM after 24 to 48 hrs by propidium iodide staining based flow cytometry (reference value: 22.3%); type: functional

Structure (SMILES)	IC50 (KYSE-70 cell line)	IC50 (KYSE-410 [1])	also measured
COc1cccc2c(C(=O)Nc3cc(F)cc(F)c3)cc(=O)[nH]c12	> 20 µM	> 20 µM	–
O=C(Nc1cc(F)cc(F)c1)c1cc(=O)[nH]c2cc(O)ccc12	> 20 µM	> 20 µM	–
O=C(Nc1cccc(F)c1)c1cc(=O)[nH]c2cc(-c3ccncc3)ccc12	> 20 µM	> 20 µM	–
COc1ccc(-c2ccc3c(C(=O)Nc4cccc(F)c4)cc(=O)[nH]c3c2)cc1	> 20 µM	18 µM	–
O=C(Nc1cc(F)c(F)c(F)c1)c1cc(=O)[nH]c2cc(Br)ccc12	> 20 µM	> 20 µM	–
O=C(Nc1ccc(F)cc1F)c1cc(=O)[nH]c2cc(Br)ccc12	> 20 µM	> 20 µM	–
COc1ccc2c(C(=O)Nc3cc(F)cc(F)c3)cc(=O)[nH]c2c1	> 20 µM	> 20 µM	–
O=C(Nc1cccc(F)c1)c1cc(=O)[nH]c2cc(C3=CCOCC3)ccc12	10.5 µM	12.1 µM	IC50 (SK-OV-3): 13.3 µM; IC50 (OVCAR-8): 21.8 µM; IC50 (MIA PaCa-2): 8.8 µM
O=C(Nc1cccc(F)c1)c1cc(=O)[nH]c2cc(-c3ccccc3F)ccc12	> 20 µM	> 20 µM	–
O=C(Nc1cccc(F)c1)c1cc(=O)[nH]c2cc(-c3ccccc3)ccc12	> 20 µM	> 20 µM	–
O=C(Nc1cccc(Cl)c1)c1cc(=O)[nH]c2cc(Br)ccc12	> 20 µM	> 20 µM	–
O=C(Nc1cc(F)ccc1F)c1cc(=O)[nH]c2cc(Br)ccc12	> 20 µM	> 20 µM	–
CC(=O)c1ccc(-c2ccc3c(C(=O)Nc4cccc(F)c4)cc(=O)[nH]c3c2)cc1	> 20 µM	> 20 µM	–
O=C(Nc1cc(F)cc(F)c1)c1cc(=O)[nH]c2cc(F)ccc12	> 20 µM	> 20 µM	–
O=C(Nc1ccc(C(F)(F)F)cc1)c1cc(=O)[nH]c2cc(Br)ccc12	> 20 µM	> 20 µM	–
O=C(Nc1cccc(F)c1)c1cc(=O)n(O)c2ccccc12	> 20 µM	> 20 µM	–
O=C(Nc1cc(F)cc(F)c1)c1cc(=O)[nH]c2cc(Cl)ccc12	9 µM	11 µM	–
Cc1cc(-c2ccc3c(C(=O)Nc4cccc(F)c4)cc(=O)[nH]c3c2)c(C)cc1F	> 20 µM	> 20 µM	–
O=C(Nc1cccc(OC(F)(F)F)c1)c1cc(=O)[nH]c2cc(Br)ccc12	> 20 µM	14 µM	–
O=C(Nc1cccc(F)c1)c1cc(=O)[nH]c2cc(-c3cccc(F)c3)ccc12	12 µM	10.9 µM	–
O=C(Nc1cccc(F)c1)c1cc(=O)[nH]c2cc(F)ccc12	> 20 µM	> 20 µM	–
O=C(Nc1ccc(OC(F)(F)F)cc1)c1cc(=O)[nH]c2cc(Br)ccc12	> 20 µM	> 20 µM	–
O=C(c1ccnc2cc(Br)ccc12)N1CCCCC1	> 20 µM	> 20 µM	–
CCN(CC)CCCC(C)Nc1ccnc2cc(Cl)ccc12 (stereo not drawn) [CHLOROQUINE]	–	–	Activity (KYSE-410 [2]): 64.3%; Activity (KYSE-410 [3]): 24.4%; Activity (KYSE-410 [4]): 11.3%; Activity (KYSE-410 [5]): 65.6%; Activity (KYSE-410 [6]): 13.7%; Activity (KYSE-410 [7]): 20.7%
O=C(Nc1ccc(F)cc1)c1cc(=O)[nH]c2cc(Br)ccc12	> 20 µM	> 20 µM	–
O=C(Nc1cccc(C(F)(F)F)c1)c1cc(=O)[nH]c2cc(Br)ccc12	> 20 µM	> 20 µM	–
COc1ccc(NC(=O)c2cc(=O)[nH]c3cc(Br)ccc23)cc1	> 20 µM	> 20 µM	–
O=C(Nc1cc(F)cc(F)c1)c1cc(=O)[nH]c2cc(C(F)(F)F)ccc12	14.2 µM	17.9 µM	–
